Data as given in PubChem BioAssay AID540347 (Broad Institute, 2011).
The source made the active and inactive calls.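 Rule for the calls: active = viability loss with fitted half-maximal concentration at most ten times the top valid dose; inconclusive = flat fit with 30 to 70% inhibition, or poor fit; inactive = the rest, including rising signal.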

Assays:
[1] = SK-MEL-5 parental cell viability loss, dose response, orthogonal assay for MITF inhibitor project, CellTiter-Glo luminescence, dry powder samples (AID 540347); conditions: SK-MEL-5 viability, CellTiter-Glo ATP luminescence, 24 h; at 35 µM (top of the series)
Procedure, shortened: (§1)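 Schedule: 24 h compound exposure, 37 °C. Assay system: SK-MEL-5 melanoma cells, parent of primary-assay reporter line. Buffer or medium: phenol red-free medium. Read-out: cell viability. Measured by: ATP luminescence, CellTiter-Glo.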

[2] = tested on: SK-MEL-5 viability, CellTiter-Glo ATP luminescence, 24 h; assay: as above
Procedure, shortened: as §1

Compound	activity change, negative = inhibition [1]	IC50 [2]
Cc1oc(-c2ccc(Cl)cc2)nc1CN1CCC(C(=O)NCCCN2CCCC(C)C2)CC1 (stereo not given)	-12.1% (inactive)	
Cc1ccc(C(=O)N/N=C/c2ccc([N+](=O)[O-])s2)cc1	-12.1% (inactive)	
CC1(C)CC(NC(=O)c2ccc(Cl)c(S(=O)(=O)N(Cc3ccccc3)c3ccccc3)c2)CC(C)(C)N1		29.2 µM
CC1CCCCC1NC(=O)/C(C#N)=C/C=C/c1ccccc1[N+](=O)[O-] (stereo not given)	9.93% (inactive)	
CCN1CCN(C2=C(NS(=O)(=O)c3ccc(Br)cc3)C(=O)c3ccccc3C2=O)CC1		33.5 µM
Cc1cc(C(C)(C)C)cc(C)c1Cn1c2[n+](c3ccc(C(F)(F)F)cc31)CCCCC2		27.1 µM
Cc1ccc(C(C)C)c(OCc2nn(CC(=O)c3ccc(Cl)cc3)c3[n+]2CCCCC3)c1	-4.44% (inactive)	
O=C(Nc1ccc(-c2nc3ncccc3o2)cc1)c1ccc([N+](=O)[O-])o1	6.95% (inactive)	
CC1=NNC(=O)/C1=C\c1cn(-c2ccccc2)nc1-c1ccc(F)cc1		25.4 µM
CCN1CCCC1CNC(=O)c1ccc2c(c1)NC(=O)/C(=C\c1ccc(C)cc1)S2 (stereo not given)		29.1 µM
N=c1n(CCN2CCCC2)c2ccccc2n1CC(O)c1ccc(Cl)c(Cl)c1 (stereo not given)		30.5 µM
Cc1[nH]c2ccccc2c1C(=O)CCl		27.7 µM
CC1CCN(CC(CS(=O)(=O)c2ccc([N+](=O)[O-])cc2)N2CCC(C)CC2)CC1 (stereo not given)	3.72% (inactive)	
CC(C)C(CCNC1CCN(C)CC1)c1ccc(Cl)cc1 (stereo not given)		36.5 µM
CCN1c2ccccc2NC2N=C(OC)C(c3ccccc3)C21 (stereo not given)		4.78 µM
CN(C)CCCNC(=O)/C(=C\c1ccc(-c2ccc(Br)cc2)o1)NC(=O)c1ccccc1		32 µM
O=C(COc1ccccc1)N/N=C/c1ccc([N+](=O)[O-])o1		35.5 µM
C=CCNC1=C(Cl)C(=O)c2ccccc2C1=O		14.3 µM
COc1cc(/C=N/NC(N)=O)c(Br)cc1OCC(=O)Nc1ccccc1C	-15.2% (inactive)	
Cc1nc2ccccc2n1/N=C/c1ccc([N+](=O)[O-])s1		9.51 µM
COc1ccc(S(=O)(=O)N(C(C)=O)c2ccc(OC(C)=O)c3ccccc23)cc1[N+](=O)[O-]		6.58 µM
O=c1c(Cl)c2oc3ccccc3nc-2c2ccccc12		24.7 µM
CCN(CC)CCNC(=O)c1c(C)n(-c2ccccc2)c2cc(Br)c(OC)cc12	-13.7% (inactive)	
COc1cc2c(cc1OC)C(c1ccccc1)N(C(=O)CCl)CC2 (stereo not given)		28.4 µM
Cc1ccc(C(O)(c2ccc(C)c(C)c2)C2CN3CCC2CC3)cc1C (stereo not given)	-2.1% (inactive)	
